Reference: ChEMBL document CHEMBL2169835, “Flavonoid dimers as novel, potent antileishmanial agents” (J Med Chem, 2012)

Tests used:
Leishmania donovani [1] = assay: Antimicrobial activity against SSG-resistant Leishmania donovani 39 promastigote assessed as inhibition of parasite growth after 72 hrs by MTS assay; type: functional, organism-based; conditions: Leishmania donovani, 39, 72 h
Summary of the method: (§1)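 Promastigotes were grown in Schneider's medium pH 6.9 with 10% heat-inactivated FBS at 27 °C, seeded at 1 × 10^5 per well, and exposed to serial concentrations for 72 h at 27 °C. Compounds were in DMSO (≤1% final) or water. MTS:PMS (20:1) was added for 4 h, then OD490 was read. Survival was % of untreated control; IC50 = concentration halving OD; N = 1−4.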

Leishmania donovani [2] = assay: Antimicrobial activity against wild-type Leishmania donovani AG83 promastigote assessed as inhibition of parasite growth after 72 hrs by MTS assay; type: functional, organism-based; conditions: AG83, 72 h
Summary of the method: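 Promastigotes were grown in Schneider's medium pH 6.9 with 10% heat-inactivated FBS at 27 °C, seeded at 1 × 10^5 per well, and exposed to serial concentrations for 72 h at 27 °C. Compounds were in DMSO (≤1% final) or water. MTS:PMS (20:1) was added for 4 h, then OD490 was read.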

Leishmania donovani [3] = assay: Antimicrobial activity against pentamidine-resistant Leishmania donovani AG83PentR50 promastigote assessed as inhibition of parasite growth after 72 hrs by MTS assay; type: functional, organism-based; conditions: AG83PentR50, 72 h; summary of the method: as §1
RAW264.7 = assay: Cytotoxicity against mouse RAW264.7 cells after 72 hrs by MTS assay; type: cell-based; conditions: RAW264.7, 72 h
Summary of the method: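 RAW 264.7 murine macrophage line was plated at 1 × 10^4 cells per well in supplemented DMEM. Cells received a graded compound series for 72 h at 37 °C, 5% CO2, with a maximum of 1% DMSO. Viability was measured by MTS with PMS coupling at OD 490 nm, as percent of untreated control. The IC50 was the concentration reducing OD by half, given as mean ± SEM, N = 1–4.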

Row | SMILES | IC50 (Leishmania donovani [1]) [µM] | IC50 (Leishmania donovani [2]) [µM] | IC50 (Leishmania donovani [3]) [µM] | IC50 (RAW264.7) [µM]
1 | O=c1c(O)c(-c2ccc(OCCOCCOCCOCCOc3ccc(-c4oc5ccccc5c(=O)c4O)cc3)cc2)oc2ccccc12 | > 24 | > 24 | – | –
2 | O=c1cc(-c2ccc(OCCOCCOCCOCCOCCOCCOCCOCCOCCOc3ccc(-c4cc(=O)c5ccccc5o4)cc3)cc2)oc2ccccc12 | 8.6 | 9.4 | 10.6 | 8.1
3 | Cc1ccc2oc(-c3ccc(OCCOCCOCCOCCOc4ccc(-c5cc(=O)c6cc(C)ccc6o5)cc4)cc3)cc(=O)c2c1 | > 24 | > 24 | > 24 | > 100
4 | O=c1cc(-c2ccc(OCCOCCOCCOCCOCCOc3ccc(-c4cc(=O)c5c(O)cc(O)cc5o4)cc3)cc2)oc2cc(O)cc(O)c12 | 1.8 | 2.3 | 2.6 | > 200
5 | O=c1cc(-c2ccc(OCCOCCOCCOc3ccc(-c4cc(=O)c5c(O)cc(O)cc5o4)cc3)cc2)oc2cc(O)cc(O)c12 | 2.7 | 5.6 | 6.7 | > 200
6 | O=c1cc(-c2ccc(OCCOCCOCCOc3ccc(-c4cc(=O)c5ccccc5o4)cc3)cc2)oc2ccccc12 | > 24 | > 24 | > 24 | > 95
7 | O=C(O)CCC(=O)N(CCOCCOc1ccc(-c2cc(=O)c3ccccc3o2)cc1)CCOCCOc1ccc(-c2cc(=O)c3ccccc3o2)cc1 | > 100 | > 100 | 27 | 65
8 | O=c1cc(-c2ccc(OCCOCCN(CCOCCOc3ccc(-c4cc(=O)c5ccccc5o4)cc3)Cc3ccnc4ccccc34)cc2)oc2ccccc12 | – | 20.4 | – | –
9 | O=c1cc(-c2ccc(OCCOCCOCCOCCOCCOCCOc3ccc(-c4cc(=O)c5ccc(F)cc5o4)cc3)cc2)oc2cc(F)ccc12 | 4.2 | 4.2 | 4.6 | 7.8
10 | Cc1ccc2oc(-c3ccc(OCCOCCOCCOCCOCCOc4ccc(-c5cc(=O)c6cc(C)ccc6o5)cc4)cc3)cc(=O)c2c1 | 4.3 | > 24 | > 24 | > 100
11 | O=c1cc(-c2ccc(OCCOCCN(CCO)CCOCCOc3ccc(-c4cc(=O)c5ccccc5o4)cc3)cc2)oc2ccccc12 | 7.2 | 3.2 | – | 6.4
12 | O=c1cc(-c2ccc(OCCOCCOc3ccc(-c4cc(=O)c5ccccc5o4)cc3)cc2)oc2ccccc12 | > 24 | > 24 | > 24 | > 100
13 | CC(C)(C)OC(=O)N(CCOCCOc1ccc(-c2cc(=O)c3ccccc3o2)cc1)CCOCCOc1ccc(-c2cc(=O)c3ccccc3o2)cc1 | 1.6 | 3.2 | 1.1 | > 100
14 | O=c1cc(-c2ccc(OCCOCCOCCOCCOc3ccc(-c4cc(=O)c5c(O)cccc5o4)cc3)cc2)oc2cccc(O)c12 | > 24 | > 24 | – | –
15 | O=c1cc(-c2ccc(OCCOCCOCCOCCOCCOc3ccc(-c4cc(=O)c5ccc(F)cc5o4)cc3)cc2)oc2cc(F)ccc12 | 4.8 | 4.1 | 3.7 | > 100
16 | O=c1cc(-c2ccc(OCCOCCOCCOCCOc3ccc(-c4cc(=O)c5c(O)cc(O)cc5o4)cc3)cc2)oc2cc(O)cc(O)c12 | 1.9 | 2.2 | 3.1 | > 200
17 | COC(=O)c1ccc(CN(CCOCCOc2ccc(-c3cc(=O)c4ccccc4o3)cc2)CCOCCOc2ccc(-c3cc(=O)c4ccccc4o3)cc2)cc1 | > 100 | > 100 | – | 45.7
18 | Cc1c(-c2ccc(OCCOCCOCCOCCOCCOCCOc3ccc(-c4oc5ccccc5c(=O)c4C)cc3)cc2)oc2ccccc2c1=O | 2.8 | 1.9 | 2.5 | 2.3
19 | O=c1cc(-c2ccc(OCCOCCN(CCOCCOc3ccc(-c4cc(=O)c5ccccc5o4)cc3)Cc3cc(F)c(F)c(F)c3)cc2)oc2ccccc12 | – | 33.3 | – | –
20 | O=c1cc(-c2ccc(OCCOCCN(CCOCCOc3ccc(-c4cc(=O)c5ccccc5o4)cc3)Cc3ccc(F)cc3)cc2)oc2ccccc12 | – | > 100 | – | –
21 | O=c1cc(-c2ccc(OCCOCCOCCOCCOCCOCCOCCOCCOCCOCCOCCOCCOCCOc3ccc(-c4cc(=O)c5ccccc5o4)cc3)cc2)oc2ccccc12 | 8.2 | 9.2 | 7.9 | 8.4
22 | O=c1cc(-c2ccc(OCCOCCOCCOCCOCCOCCOc3ccc(-c4cc(=O)c5c(O)cc(O)cc5o4)cc3)cc2)oc2cc(O)cc(O)c12 | 1.4 | > 24 | 11.8 | –

Row | SMILES | IC50 (Leishmania donovani [1]) [µM] | IC50 (Leishmania donovani [2]) [µM] | IC50 (Leishmania donovani [3]) [µM] | IC50 (RAW264.7) [µM]
23 | Cc1ccc2oc(-c3ccc(OCCOCCOCCOCCOCCOCCOc4ccc(-c5cc(=O)c6cc(C)ccc6o5)cc4)cc3)cc(=O)c2c1 | 3.6 | 2.2 | > 24 | > 100
24 | O=c1cc(-c2ccc(OCCOCCOCCOCCOc3ccc(-c4cc(=O)c5ccccc5o4)cc3)cc2)oc2ccccc12 | > 24 | > 24 | > 24 | > 100
25 | O=c1cc(-c2ccc(OCCOCCN(CCOCCOc3ccc(-c4cc(=O)c5ccccc5o4)cc3)Cc3ccccc3F)cc2)oc2ccccc12 | – | > 100 | – | –
26 | Cc1ccc2c(=O)cc(-c3ccc(OCCOCCOCCOCCOc4ccc(-c5cc(=O)c6ccc(C)cc6o5)cc4)cc3)oc2c1 | > 24 | > 24 | > 24 | 88.6
27 | O=c1cc(-c2ccc(OCCOCCOCCOCCOc3ccc(-c4cc(=O)c5ccc(F)cc5o4)cc3)cc2)oc2cc(F)ccc12 | 2.4 | 2.6 | 2.3 | > 200
28 | O=c1cc(-c2ccc(OCCOCCN(CCOCCOc3ccc(-c4cc(=O)c5ccccc5o4)cc3)Cc3cccc(F)c3)cc2)oc2ccccc12 | – | > 100 | – | –
29 | CCc1ccc2oc(-c3ccc(OCCOCCOCCOCCOc4ccc(-c5cc(=O)c6cc(CC)ccc6o5)cc4)cc3)cc(=O)c2c1 | > 24 | > 24 | > 24 | > 100
30 | O=c1cc(-c2ccc(OCCOCCN(CCOCCOc3ccc(-c4cc(=O)c5ccccc5o4)cc3)Cc3ccc(C(F)(F)F)cc3)cc2)oc2ccccc12 | – | 14.1 | – | –
31 | CCOC(=O)CCN(CCOCCOc1ccc(-c2cc(=O)c3ccccc3o2)cc1)CCOCCOc1ccc(-c2cc(=O)c3ccccc3o2)cc1 | 6.6 | 3.8 | – | 16
32 | O=c1cc(-c2ccc(OCCOCCOCCOCCOCCOCCOCCOCCOc3ccc(-c4cc(=O)c5ccccc5o4)cc3)cc2)oc2ccccc12 | 4.6 | 5 | 6 | 4.4
33 | O=c1cc(-c2ccc(OCCOCCN(CCOCCOc3ccc(-c4cc(=O)c5ccccc5o4)cc3)Cc3ccc([N+](=O)[O-])cc3)cc2)oc2ccccc12 | > 100 | > 100 | – | 70.3
34 | CCN(CCOCCOc1ccc(-c2cc(=O)c3ccccc3o2)cc1)CCOCCOc1ccc(-c2cc(=O)c3ccccc3o2)cc1 | 5.5 | 3.2 | – | 8.3
35 | CCc1ccc2oc(-c3ccc(OCCOCCOCCOCCOCCOc4ccc(-c5cc(=O)c6cc(CC)ccc6o5)cc4)cc3)cc(=O)c2c1 | 4.6 | 4.7 | 6.3 | > 200
36 | Cc1c(-c2ccc(OCCOCCOCCOCCOCCOc3ccc(-c4oc5ccccc5c(=O)c4C)cc3)cc2)oc2ccccc2c1=O | 4.2 | 4.8 | 4.6 | 3.1
37 | O=c1cc(-c2ccc(OCCOCCNCCOCCOc3ccc(-c4cc(=O)c5ccccc5o4)cc3)cc2)oc2ccccc12 | 2.3 | 3.3 | 1.1 | 2.1
38 | O=c1cc(-c2ccc(OCCOCCOCCOCCOCCOCCOc3ccc(-c4cc(=O)c5ccccc5o4)cc3)cc2)oc2ccccc12 | 4.3 | 4.8 | 4.9 | 7.1
39 | CCc1ccc2oc(-c3ccc(OCCOCCOCCOCCOCCOCCOc4ccc(-c5cc(=O)c6cc(CC)ccc6o5)cc4)cc3)cc(=O)c2c1 | 2.5 | 3.1 | 3.3 | 5.5
40 | Cc1ccc(S(=O)(=O)N(CCOCCOc2ccc(-c3cc(=O)c4ccccc4o3)cc2)CCOCCOc2ccc(-c3cc(=O)c4ccccc4o3)cc2)cc1 | > 100 | 100 | – | > 100
41 | O=c1cc(-c2ccc(OCCOCCN(CCCc3ccccc3)CCOCCOc3ccc(-c4cc(=O)c5ccccc5o4)cc3)cc2)oc2ccccc12 | 18.4 | 8.9 | – | 85
42 | CS(=O)(=O)N(CCOCCOc1ccc(-c2cc(=O)c3ccccc3o2)cc1)CCOCCOc1ccc(-c2cc(=O)c3ccccc3o2)cc1 | 0.9 | 0.75 | – | 96
43 | Cc1c(-c2ccc(OCCOCCOCCOCCOc3ccc(-c4oc5ccccc5c(=O)c4C)cc3)cc2)oc2ccccc2c1=O | > 19 | 6.9 | > 20 | 8.1
44 | O=c1cc(-c2ccc(OCCOCCN(CCOCCOc3ccc(-c4cc(=O)c5ccccc5o4)cc3)Cc3ccccc3)cc2)oc2ccccc12 | 12.3 | 8.4 | – | > 79
